One sequence from ChEMBL document CHEMBL1124291, “New actinomycin D analogues as superior chemotherapeutic agents against primary and advanced colon tumors and colon xenografts in nude mice” (J Med Chem, 1988) can be followed below.

For assay [1], the species on record is Rattus norvegicus. In words: DNA-cleaving ability expressed as % of closed circular pBR322 DNA cleaved at 100 uM conc 100 uM. Type of assay: functional. The method in brief: (§1)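 pBR322 DNA (200 μM nucleotides) in 10 mM Tris·HCl pH 7.8 and 50 mM NaCl, with 4 mM Na₂S₂O₄ and 100 μM FeCl₂. Incubated with drug for 1 h at 20 °C, kept air-saturated. Supercoiled and open-circular forms were separated by agarose gel electrophoresis, stained with ethidium bromide and quantitated by densitometry. % cleaved was calculated from the open- and closed-circular amounts.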

For assay [2], the species on record is Rattus norvegicus. In words: DNA-cleaving ability expressed as % of closed circular pBR322 DNA cleaved […] conc 50 uM. It is filed as functional. The method in brief:
as §1

For the sequence BLEOMYCIN, the results for the Activity in the assay filed under Rattus norvegicus [1] and in the assay filed under Rattus norvegicus [2] were greater than 85% and 75%, respectively.
